The values below come from ChEMBL document CHEMBL4145466, “Design, synthesis, and biological evaluation of novel combretastatin A-4 thio derivatives as microtubule targeting agents” (Eur J Med Chem, 2018).

Molecules are shown by their SMILES. Active and inactive are the calls of the source. The rule behind the calls is not given here.

Data set [1] relates to HaCaT. In words: Induction of apoptosis in human HaCaT cells assessed as increase in histone-associated DNA fragments in mononucleosomes after 24 hrs by ELISA. Type of data set: cell-based. The method in brief:
(§1)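 Cells (2 × 10^4) were incubated for 24 h at 0.1, 0.5 or 1 µM, lysed and centrifuged. Supernatants went onto a streptavidin plate with anti-histone-biotin and anti-DNA-peroxidase for 2 h, followed by ABTS for 30 min and a reading at 405 nm. Nucleosome content was expressed as an enrichment factor, as mean ± SD of three experiments.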

Data set [2] addresses T1, Tubulin (Homo sapiens) (UniProt P68371+Q9H4B7+P0DPH7+P68366+Q13509+Q71U36+P04350+Q3ZCM7+P07437+P68363+Q9BQE3+Q6PEY2+Q13885+Q9BVA1+Q9BUF5). In words: Inhibition of tubulin polymerization in human A431 cells assessed as chromatin condensation at 1 uM after 24 hrs by Hoechst 33258 staining-based fluorescence microscopic analysis. Type of data set: cell-based. The method in brief:
(§2)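 Cells were seeded at 12.5 × 10^4 per well and treated at 1 µM for 24 h. They were stained with Hoechst 33258 (10 µg/mL, 30 min, 37 °C), fixed in 4% formaldehyde, permeabilized with 1% Triton X-100 and blocked in 2% BSA. Anti-α-tubulin-FITC (1:50) was applied overnight at 4 °C, and cells were imaged by fluorescence microscopy.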

Data set [3] concerns the target T1, Tubulin (Homo sapiens). In words: Inhibition of tubulin polymerization in human SKOV3 cells assessed as chromatin condensation at 1 uM after 24 hrs by Hoechst 33258 staining-based fluorescence microscopic analysis. The data set is classed as cell-based. The method in brief: (§3)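 Cells seeded at 12.5 × 10^4 per well and exposed to 1 µM compound for 24 h. Nuclei were stained with Hoechst 33258 (10 µg/mL, 30 min, 37 °C), then fixed in 4% formaldehyde/PBS (15 min, RT). Cells were permeabilized with 1% Triton X-100, blocked with 2% BSA/PBS for 1 h, and incubated with anti-α-tubulin-FITC (1:50) overnight at 4 °C. Imaged by fluorescence microscopy.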

The target in data set [4] is T1, Tubulin (Homo sapiens). Nature of the data set: Inhibition of tubulin polymerization in human MCF7 cells assessed as chromatin condensation at 1 uM after 24 hrs by Hoechst 33258 staining-based fluorescence microscopic analysis. Type of data set: cell-based. The method in brief:
as §3

The test system of a further data set is Tubulin. Nature of the data set: Inhibition of tubulin polymerization in human HaCaT cells assessed as chromatin condensation at 1 uM after 24 hrs by Hoechst 33258 staining-based fluorescence microscopic analysis. Type of data set: cell-based. The method in brief: as §2
The subject of data set [5] is HeLa. Nature of the data set: Cell cycle arrest in human HeLa cells assessed as accumulation of cells at G2/M phase at 0.1 to 1 uM after 24 hrs by propidium iodide staining-based FACS analysis. Type of data set: functional. The method in brief:
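Cells were seeded at 5 × 10^5 per well in DMEM with 10% FBS and left overnight, then exposed to 0.1, 0.5 or 1 µM for 24 h. DMSO served as the negative control and 50 nM camptothecin as the positive control. Cells were trypsinized, fixed in 70% ethanol for 30 min at 4 °C, stained with 50 µg/mL PI plus 100 µg/mL RNase A for 30 min in the dark, and analysed by flow cytometry. Results are mean ± SD of three experiments, compared by ANOVA with Dunnett's test.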

Data set [6] relates to MCF7. In words: Induction of apoptosis in human MCF7 cells assessed as increase in histone-associated DNA fragments in mononucleosomes after 24 hrs by ELISA. Type of data set: functional, cell-based. The method in brief: as §1
Data set [7] relates to HeLa. In words: Induction of apoptosis in human HeLa cells assessed as increase in histone-associated DNA fragments in mononucleosomes after 24 hrs by ELISA. Type of data set: functional, cell-based. The method in brief:
as §1

The subject of data set [8] is MDA-MB-231. In words: Induction of apoptosis in human MDA-MB-231 cells assessed as increase in histone-associated DNA fragments in mononucleosomes after 24 hrs by ELISA. Type of data set: functional, cell-based. A digest of the protocol:
as §1

The subject of data set [9] is A-431. Nature of the data set: Induction of apoptosis in human A431 cells assessed as increase in histone-associated DNA fragments in oligonucleosomes after 24 hrs by ELISA. The data set is classed as functional, cell-based. The method in brief:
as §1

The target of data set [10] is T1, Tubulin (Homo sapiens). Nature of the data set: Inhibition of tubulin polymerization in human MDA-MB-231 cells assessed as chromatin condensation at 1 uM after 24 hrs by Hoechst 33258 staining-based fluorescence microscopic analysis. Type of data set: cell-based. A digest of the protocol:
as §3

Data set [11] relates to A-431. Nature of the data set: Induction of apoptosis in human A431 cells assessed as increase in histone-associated DNA fragments in mononucleosomes after 24 hrs by ELISA. The data set is classed as functional, cell-based. A digest of the protocol: as §1
The subject of data set [12] is MDA-MB-231. Nature of the data set: Induction of apoptosis in human MDA-MB-231 cells assessed as increase in histone-associated DNA fragments in oligonucleosomes after 24 hrs by ELISA. Type of data set: functional, cell-based. The method in brief:
as §1

The test system of data set [13] is MCF7. In words: Induction of apoptosis in human MCF7 cells assessed as increase in histone-associated DNA fragments in oligonucleosomes after 24 hrs by ELISA. Type of data set: functional, cell-based. The method in brief:
as §1

Data set [14] has as its system MDA-MB-231. Nature of the data set: Induction of apoptosis in human MDA-MB-231 cells assessed as increase in histone-associated DNA fragments in mononucleosomes at 0.1 uM after 24 hrs by ELISA. The data set is classed as functional, cell-based. A digest of the protocol: as §1
Data set [15] concerns MCF7. In words: Induction of apoptosis in human MCF7 cells assessed as increase in histone-associated DNA fragments in mononucleosomes at 0.1 uM after 24 hrs by ELISA. The data set is classed as functional, cell-based. A digest of the protocol: as §1
Another data set has as its system SK-OV-3. Nature of the data set: Induction of apoptosis in human SKOV3 cells assessed as increase in histone-associated DNA fragments in mononucleosomes at 0.1 uM after 24 hrs by ELISA. The data set is classed as functional, cell-based. The method in brief:
as §1

The test system of data set [16] is HaCaT. Nature of the data set: Induction of apoptosis in human HaCaT cells assessed as increase in histone-associated DNA fragments in mononucleosomes at 0.1 uM after 24 hrs by ELISA. Type of data set: cell-based. A digest of the protocol: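 HaCaT cells (2 × 10^4), grown in DMEM with 10% FBS, penicillin/streptomycin and 2 mM L-glutamine, exposed to compound (DMSO stock) for 24 h. Cells lysed, supernatant taken after centrifugation and incubated 2 h on a streptavidin-coated plate with anti-histone-biotin and anti-DNA-peroxidase. ABTS added for 30 min, A405 read. Output is enrichment factor vs control, mean ± SD of three independent experiments.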

For data set [17], the system named is MDA-MB-231. In words: Induction of apoptosis in human MDA-MB-231 cells assessed as increase in histone-associated DNA fragments in oligonucleosomes at 0.1 uM after 24 hrs by ELISA. The data set is classed as functional, cell-based. The method in brief:
as §1

The subject of data set [18] is HeLa. In words: Induction of apoptosis in human HeLa cells assessed as increase in histone-associated DNA fragments in mononucleosomes at 0.1 uM after 24 hrs by ELISA. Type of data set: functional, cell-based. The method in brief: as §1

In the case of `COc1ccc(-c2ocnc2-c2cc(Br)c(OC)c(OC)c2)cc1SC`, the Activity result with HaCaT [1], in the data set with HeLa [5], in the data set with MCF7 [6], in the data set on HeLa [7], in the data set with MDA-MB-231 [8] and in the data set on A-431 [9] was “Dose-dependent effect” each time. The Activity entry in the data set with A-431 [11], in the data set with MDA-MB-231 [12] and in the data set on MCF7 [13] was “Dose-dependent effect” throughout. For the same compound, the inhibition entry at Tubulin (Homo sapiens) [2], at Tubulin (Homo sapiens) [3], on Tubulin (Homo sapiens) [4] and on Tubulin (Homo sapiens) [10] was “Active” throughout. For the same compound, in the data set on Tubulin, the “inhibition (INH)” value is listed as “Active”.
As to `COc1ccc(-c2ocnc2-c2cc(OC)c(SC)c(OC)c2)cc1O`, the result in the data set on MDA-MB-231 [14], in the data set with MCF7 [15], with SK-OV-3, with MDA-MB-231 [17] and in the data set on HeLa [18] was Active. Moreover, the Activity entry with HaCaT [16] is “Toxic”.
